Experimental data taken from ChEMBL document CHEMBL3091274, “SAR-based optimization of 2-(1H-pyrazol-1-yl)-thiazole derivatives as highly potent EP1 receptor antagonists” (Bioorg Med Chem Lett, 2013).
Converted amounts (≈) assume the structure as drawn. Values belong to the compound of their own block, whether it stands above or below them.

Tests used:
[1] = target: T1, Prostaglandin E2 receptor EP1 subtype (Homo sapiens) (UniProt P34995); test: Antagonist activity human EP1 receptor assessed as inhibition of PGE2-induced effect at 1 uM by reporter gene assay relative to control
T1 sequence (whole entry): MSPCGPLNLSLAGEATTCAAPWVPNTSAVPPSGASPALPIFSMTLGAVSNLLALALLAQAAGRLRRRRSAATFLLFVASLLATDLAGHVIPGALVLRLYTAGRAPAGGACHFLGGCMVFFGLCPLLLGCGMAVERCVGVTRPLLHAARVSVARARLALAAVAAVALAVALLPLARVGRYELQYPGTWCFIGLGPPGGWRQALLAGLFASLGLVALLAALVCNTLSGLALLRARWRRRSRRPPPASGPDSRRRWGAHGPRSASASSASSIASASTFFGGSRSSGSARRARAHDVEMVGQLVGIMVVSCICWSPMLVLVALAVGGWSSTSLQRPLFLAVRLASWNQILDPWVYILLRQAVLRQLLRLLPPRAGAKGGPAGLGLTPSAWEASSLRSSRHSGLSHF

[2] = target: T2, Prostaglandin E2 receptor EP1 subtype (Homo sapiens, UniProt P34995); test: Antagonist activity human EP1 receptor assessed as inhibition of PGE2-induced effect by reporter gene assay
T2 sequence (P34995 whole entry): T1 sequence (whole entry)
In short: (§1)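 Human EP1 receptor-expressing recombinant cells stimulated with PGE2; antagonism read out by reporter-gene assay or by intracellular Ca2+ release; IC50 in nM.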

[3] = target: T2, Prostaglandin E2 receptor EP1 subtype; test: Antagonist activity human EP1 receptor assessed as inhibition of PGE2-induced intracellular Ca2+ release by cell-based assay; assay type: functional; in short: as §1
[4] = Intrinsic clearance in human liver microsomes; assay type: ADME; settings: read-out: CLH
In short: (§2)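 Rat or human hepatic microsomes; test compound at 0.5 µM; CLint calculated from elimination ratio between 0 and 20 min; expressed as ml/min/kg.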

[5] = Intrinsic clearance in rat liver microsomes; assay type: ADME; settings: read-out: CLH; in short: as §2
[6] = Solubility of the compound in water; assay type: physicochemical
[7] = target: albumin (Homo sapiens, UniProt P02768); test: Binding affinity to albumin in plasma (unknown origin); assay type: ADME; settings: read-out: PPB (converted)
[8] = Solubility of the compound at pH 6.8; assay type: physicochemical; settings: buffer
In short: (§3)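 Solubility measured in aqueous buffer at pH 1.2 and pH 6.8; reported in […].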

[9] = target: T3, Cytochrome P450 1A2 (Homo sapiens, UniProt P05177); test: Inhibition of human CYP1A2; assay type: ADME
T3 sequence (P05177 whole entry): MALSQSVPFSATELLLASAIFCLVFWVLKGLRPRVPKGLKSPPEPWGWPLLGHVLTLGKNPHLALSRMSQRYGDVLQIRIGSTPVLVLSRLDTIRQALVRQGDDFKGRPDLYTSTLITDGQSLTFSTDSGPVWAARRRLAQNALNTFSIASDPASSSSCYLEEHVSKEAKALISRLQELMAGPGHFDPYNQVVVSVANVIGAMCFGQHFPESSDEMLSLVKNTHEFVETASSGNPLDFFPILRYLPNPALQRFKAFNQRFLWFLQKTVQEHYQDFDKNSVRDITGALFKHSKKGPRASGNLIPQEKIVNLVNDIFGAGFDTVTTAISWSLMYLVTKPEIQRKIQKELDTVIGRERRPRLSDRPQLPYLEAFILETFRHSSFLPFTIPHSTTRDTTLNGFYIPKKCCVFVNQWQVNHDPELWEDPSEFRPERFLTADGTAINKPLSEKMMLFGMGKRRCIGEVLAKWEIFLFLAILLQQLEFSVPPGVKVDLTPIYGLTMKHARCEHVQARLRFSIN

[10] = target: Cytochrome P450 3A4 (Homo sapiens, UniProt P08684); test: Inhibition of human CYP3A4; assay type: ADME
[11] = target: Prostaglandin E2 receptor EP2 subtype (Homo sapiens, UniProt P43116); test: Binding affinity to human EP2 receptor
[12] = target: Cytochrome P450 2D6 (Homo sapiens, UniProt P10635); test: Inhibition of human CYP2D6; assay type: ADME
[13] = target: Cytochrome P450 2C19 (Homo sapiens, UniProt P33261); test: Inhibition of human CYP2C19; assay type: ADME
[14] = Apparent permeability in MDCK cells; assay type: ADME, cell-based, Canis lupus familiaris; settings: dog
In short: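 Epithelial permeability across Madin–Darby canine kidney cell monolayer, with atenolol as reference.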

[15] = tested on: Salmonella typhimurium; test: Genotoxicity in Salmonella typhimurium TA98 by Ames test; assay type: toxicity, organism-based; settings: salmonella enterica subsp. enterica serovar typhimurium
In short: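 Bacterial reverse mutation (Ames) test in amino acid-requiring Salmonella typhimurium TA98, detecting point mutations.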

[16] = target: Cytochrome P450 2C9 (Homo sapiens, UniProt P11712); test: Inhibition of human CYP2C9; assay type: ADME
[17] = AUC (0 to infinity) in rat at 10 mg/kg, po; assay type: ADME, organism-based; design: time infinity, dose 10 mg/kg, route oral; settings: plasma
In short: (§4)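 Rats (n = 3) given single oral dose, 10 mg/kg; plasma Cmax, AUC and bioavailability derived from pharmacokinetic profile.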

[18] = target: T4, Prostaglandin E2 receptor EP3 subtype (Homo sapiens, UniProt P43115); test: Binding affinity to human EP3 receptor
T4 sequence (P43115 whole entry): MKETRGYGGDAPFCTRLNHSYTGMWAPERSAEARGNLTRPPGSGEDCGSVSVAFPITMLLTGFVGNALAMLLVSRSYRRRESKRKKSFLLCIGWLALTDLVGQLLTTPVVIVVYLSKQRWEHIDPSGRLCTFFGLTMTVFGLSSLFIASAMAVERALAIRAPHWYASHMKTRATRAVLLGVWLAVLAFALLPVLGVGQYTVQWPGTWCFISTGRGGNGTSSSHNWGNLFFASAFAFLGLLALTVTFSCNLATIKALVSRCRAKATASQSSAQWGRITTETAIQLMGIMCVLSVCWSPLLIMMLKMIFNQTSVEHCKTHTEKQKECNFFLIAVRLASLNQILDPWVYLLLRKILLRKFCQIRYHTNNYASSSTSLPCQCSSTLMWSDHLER

[19] = Oral bioavailability in rat at 10 mg/kg; assay type: ADME, organism-based; settings: in vivo; in short: as §4
[20] = Cmax in rat at 10 mg/kg, po; assay type: ADME, organism-based; design: dose 10 mg/kg, route oral; settings: in vivo; in short: as §4
[21] = target: Prostaglandin E2 receptor EP4 subtype (Homo sapiens, UniProt P35408); test: Binding affinity to human EP4 receptor
[22] = target: T5, Thromboxane A2 receptor (Homo sapiens, UniProt P21731); test: Inhibition of TP receptor (unknown origin)
T5 sequence (P21731 whole entry): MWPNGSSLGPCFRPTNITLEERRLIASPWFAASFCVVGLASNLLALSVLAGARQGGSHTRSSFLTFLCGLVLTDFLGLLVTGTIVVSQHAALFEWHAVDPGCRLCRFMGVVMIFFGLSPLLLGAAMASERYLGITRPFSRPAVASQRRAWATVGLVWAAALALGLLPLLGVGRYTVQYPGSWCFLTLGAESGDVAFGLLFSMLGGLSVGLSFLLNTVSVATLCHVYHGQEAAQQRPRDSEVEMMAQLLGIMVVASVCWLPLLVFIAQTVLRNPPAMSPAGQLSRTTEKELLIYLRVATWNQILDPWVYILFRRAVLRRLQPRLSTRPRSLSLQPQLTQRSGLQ

[23] = target: T2, Prostaglandin E2 receptor EP1 subtype; test: Binding affinity to human EP1 receptor
[24] = Solubility of the compound at pH 1.2; assay type: physicochemical; settings: buffer; in short: as §3

albumin, sequence (P02768 whole entry): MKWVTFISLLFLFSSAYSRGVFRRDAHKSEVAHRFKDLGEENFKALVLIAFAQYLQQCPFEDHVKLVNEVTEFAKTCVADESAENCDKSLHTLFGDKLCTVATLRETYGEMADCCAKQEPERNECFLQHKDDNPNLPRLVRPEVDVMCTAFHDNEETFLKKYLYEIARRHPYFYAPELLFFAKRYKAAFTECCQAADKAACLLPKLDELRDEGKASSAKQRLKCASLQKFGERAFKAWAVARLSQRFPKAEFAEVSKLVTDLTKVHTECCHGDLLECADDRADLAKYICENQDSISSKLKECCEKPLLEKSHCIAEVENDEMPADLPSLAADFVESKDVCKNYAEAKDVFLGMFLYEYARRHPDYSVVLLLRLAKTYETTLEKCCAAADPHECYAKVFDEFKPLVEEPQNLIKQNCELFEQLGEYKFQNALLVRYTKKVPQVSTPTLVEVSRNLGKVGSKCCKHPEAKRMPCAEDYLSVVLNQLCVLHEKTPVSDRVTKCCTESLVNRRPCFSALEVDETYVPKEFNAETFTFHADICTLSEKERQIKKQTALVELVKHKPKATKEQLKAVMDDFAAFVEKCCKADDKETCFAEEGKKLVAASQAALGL
Cytochrome P450 3A4, sequence (P08684 whole entry): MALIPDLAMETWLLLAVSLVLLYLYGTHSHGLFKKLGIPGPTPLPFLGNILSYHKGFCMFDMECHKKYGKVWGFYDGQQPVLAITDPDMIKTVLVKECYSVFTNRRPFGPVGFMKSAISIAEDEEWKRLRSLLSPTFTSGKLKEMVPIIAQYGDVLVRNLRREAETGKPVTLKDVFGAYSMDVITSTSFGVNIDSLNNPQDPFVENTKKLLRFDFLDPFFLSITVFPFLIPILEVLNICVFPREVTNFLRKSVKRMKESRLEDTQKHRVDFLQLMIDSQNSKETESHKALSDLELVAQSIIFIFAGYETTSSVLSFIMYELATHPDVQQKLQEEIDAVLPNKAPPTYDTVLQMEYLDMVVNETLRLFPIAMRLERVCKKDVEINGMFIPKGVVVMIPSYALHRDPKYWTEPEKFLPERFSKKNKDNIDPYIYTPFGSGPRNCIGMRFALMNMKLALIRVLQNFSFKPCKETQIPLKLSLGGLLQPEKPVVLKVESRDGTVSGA
Prostaglandin E2 receptor EP2 subtype, sequence (P43116 whole entry): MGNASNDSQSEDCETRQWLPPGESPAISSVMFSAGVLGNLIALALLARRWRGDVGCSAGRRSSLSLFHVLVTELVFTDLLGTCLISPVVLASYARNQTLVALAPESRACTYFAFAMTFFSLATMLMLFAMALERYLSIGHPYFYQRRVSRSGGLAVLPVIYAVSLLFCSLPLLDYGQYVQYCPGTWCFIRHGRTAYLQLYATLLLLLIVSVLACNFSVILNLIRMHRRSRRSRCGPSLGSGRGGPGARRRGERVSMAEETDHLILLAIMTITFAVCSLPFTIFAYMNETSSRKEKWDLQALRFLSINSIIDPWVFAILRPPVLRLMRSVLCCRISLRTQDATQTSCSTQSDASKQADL
Cytochrome P450 2C19, sequence (P33261 whole entry): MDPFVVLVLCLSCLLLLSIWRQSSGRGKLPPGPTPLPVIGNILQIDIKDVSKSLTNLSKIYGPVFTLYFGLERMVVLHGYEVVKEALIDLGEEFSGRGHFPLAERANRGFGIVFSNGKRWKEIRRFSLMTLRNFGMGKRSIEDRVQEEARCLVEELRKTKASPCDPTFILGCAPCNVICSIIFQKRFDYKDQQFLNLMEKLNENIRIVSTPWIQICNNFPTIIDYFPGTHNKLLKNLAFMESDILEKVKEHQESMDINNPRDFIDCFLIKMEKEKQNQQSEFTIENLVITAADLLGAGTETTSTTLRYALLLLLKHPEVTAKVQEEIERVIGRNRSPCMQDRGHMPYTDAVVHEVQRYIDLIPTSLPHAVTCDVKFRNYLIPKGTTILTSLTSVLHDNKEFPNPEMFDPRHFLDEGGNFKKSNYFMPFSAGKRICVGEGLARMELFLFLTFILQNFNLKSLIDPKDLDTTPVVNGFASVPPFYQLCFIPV
Cytochrome P450 2D6, sequence (P10635 whole entry): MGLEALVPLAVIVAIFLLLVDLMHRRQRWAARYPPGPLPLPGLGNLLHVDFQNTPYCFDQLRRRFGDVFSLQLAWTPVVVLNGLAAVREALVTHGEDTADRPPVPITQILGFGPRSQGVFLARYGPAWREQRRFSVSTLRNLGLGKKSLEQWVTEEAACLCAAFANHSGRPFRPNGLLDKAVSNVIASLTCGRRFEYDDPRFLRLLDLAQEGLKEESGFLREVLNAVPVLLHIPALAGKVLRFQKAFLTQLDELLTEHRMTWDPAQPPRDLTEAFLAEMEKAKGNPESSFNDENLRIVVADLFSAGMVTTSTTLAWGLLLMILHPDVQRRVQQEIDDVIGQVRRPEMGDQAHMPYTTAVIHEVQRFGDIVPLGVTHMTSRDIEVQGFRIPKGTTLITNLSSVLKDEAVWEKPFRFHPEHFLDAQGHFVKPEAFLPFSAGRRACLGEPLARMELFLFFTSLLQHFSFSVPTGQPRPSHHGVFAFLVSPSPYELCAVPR
Cytochrome P450 2C9, sequence (P11712 whole entry): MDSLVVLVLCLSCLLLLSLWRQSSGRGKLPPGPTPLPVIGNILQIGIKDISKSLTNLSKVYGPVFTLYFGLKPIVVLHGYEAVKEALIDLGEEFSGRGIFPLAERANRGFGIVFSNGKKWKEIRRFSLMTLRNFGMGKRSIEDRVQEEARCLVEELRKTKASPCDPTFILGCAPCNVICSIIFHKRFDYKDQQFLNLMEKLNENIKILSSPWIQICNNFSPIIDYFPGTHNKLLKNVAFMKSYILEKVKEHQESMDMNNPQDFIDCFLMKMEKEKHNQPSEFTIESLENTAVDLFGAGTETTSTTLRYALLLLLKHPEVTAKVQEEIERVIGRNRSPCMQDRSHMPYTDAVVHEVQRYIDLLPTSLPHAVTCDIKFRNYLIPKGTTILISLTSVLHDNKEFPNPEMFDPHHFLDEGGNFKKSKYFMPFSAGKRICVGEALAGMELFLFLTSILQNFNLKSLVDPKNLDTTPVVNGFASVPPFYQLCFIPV
Prostaglandin E2 receptor EP4 subtype, sequence (P35408 whole entry): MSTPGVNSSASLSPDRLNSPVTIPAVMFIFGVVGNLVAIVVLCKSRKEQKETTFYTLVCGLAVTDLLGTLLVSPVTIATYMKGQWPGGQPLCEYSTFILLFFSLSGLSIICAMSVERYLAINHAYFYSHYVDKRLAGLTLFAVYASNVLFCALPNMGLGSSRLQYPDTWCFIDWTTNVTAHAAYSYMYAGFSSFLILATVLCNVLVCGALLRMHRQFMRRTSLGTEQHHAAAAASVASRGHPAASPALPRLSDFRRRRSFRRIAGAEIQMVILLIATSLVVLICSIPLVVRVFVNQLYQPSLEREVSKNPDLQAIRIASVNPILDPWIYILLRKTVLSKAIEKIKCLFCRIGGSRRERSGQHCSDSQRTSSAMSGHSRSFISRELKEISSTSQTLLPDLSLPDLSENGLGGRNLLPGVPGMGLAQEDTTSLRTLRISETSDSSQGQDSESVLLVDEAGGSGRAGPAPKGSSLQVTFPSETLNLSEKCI

- inhibition [1]: 18%
Structure (SMILES): COc1c(-c2ccccc2)nn(-c2nc(C(=O)O)cs2)c1-c1ccccc1

- IC50 [2]: 150 nM
Structure (SMILES): O=C(O)c1csc(-n2nc(-c3ccccc3)c(C(F)(F)F)c2-c2ccccc2)n1

- IC50 [3]: 20 nM
- CLint scaled [4]: 149 mL/min/kg
- CLint scaled [5]: 236 mL/min/kg
- IC50 [2]: 2 nM
- solubility [6]: 20 µg/mL (≈ 53.6 µM)
- fraction unbound [7]: 0.0012
- solubility [8]: 10 µg/mL (≈ 26.8 µM)
Structure (SMILES): O=C(O)c1csc(-n2nc3c(c2-c2ccccc2)CCc2ccccc2-3)n1

- IC50 [2]: 130 nM
Structure (SMILES): O=C(O)c1csc(-n2nc(-c3ccccc3)c(I)c2-c2ccccc2)n1

- IC50 [2]: 60 nM
Structure (SMILES): O=C(O)c1csc(-n2nc(-c3ccccc3)c(O)c2-c2ccccc2)n1

- CLint scaled [4]: 35 mL/min/kg
- IC50 [9]: 7930 nM
- IC50 [10]: > 10000 nM
- Ki [11]: > 8700 nM
- CLint scaled [5]: 15 mL/min/kg
- IC50 [12]: > 10000 nM
- IC50 [13]: 4710 nM
- Papp [14]: 51.6 ×10⁻⁶ cm/s
- solubility [6]: 129 µg/mL (≈ 357 µM)
- fraction unbound [7]: 0.0029
- solubility [8]: 401 µg/mL (≈ 1110 µM)
- IC50 [16]: > 10000 nM
Structure (SMILES): Cc1c(-c2ccccc2)nn(-c2nc(C(=O)O)cs2)c1-c1ccccc1
- Activity [15]: Non-toxic

- IC50 [2]: 50 nM
Structure (SMILES): Cc1c(-c2ccccc2)nn(-c2nc(C(=O)O)cs2)c1-c1cccc(F)c1

- inhibition [1]: -4%
Structure (SMILES): CCc1c(-c2ccccc2)nn(-c2nc(C(=O)O)cs2)c1-c1ccccc1

- IC50 [2]: 20 nM
Structure (SMILES): O=C(O)c1csc(-n2nc(-c3ccccc3)c(Br)c2-c2ccccc2)n1

- IC50 [2]: > 100 nM
Structure (SMILES): O=C(O)c1csc(-n2nc(-c3ccccc3)c3c2-c2ccccc2CC3)n1

- IC50 [2]: 60 nM
Structure (SMILES): O=C(O)c1csc(-n2nc(-c3ccccc3)c(Cl)c2-c2ccccc2)n1

- IC50 [2]: 30 nM
Structure (SMILES): O=C(O)c1csc(-n2nc(-c3ccccc3)c(F)c2-c2ccccc2)n1

- IC50 [2]: 500 nM
Structure (SMILES): Cc1c(-c2ccccc2)nn(-c2nc(/C=C/C(=O)O)cs2)c1-c1ccccc1

- IC50 [3]: 60 nM
- CLint scaled [4]: 19 mL/min/kg
- IC50 [9]: 7100 nM
- AUC(0-inf) [17]: 17.4 µM·h
- Ki [18]: > 5000 nM
- IC50 [10]: > 10000 nM
- bioavailability [19]: 26%
- Ki [11]: > 8700 nM
- Cmax [20]: 6.33 µM
- Ki [21]: > 2700 nM
- IC50 [22]: 200 nM
- CLint scaled [5]: 29 mL/min/kg
- IC50 [12]: > 10000 nM
- IC50 [13]: 6140 nM
- Ki [23]: 8 nM
- solubility [24]: 867 µg/mL (≈ 2390 µM)
- IC50 [2]: 20 nM
- Papp [14]: 12.2 ×10⁻⁶ cm/s
- solubility [6]: 865 µg/mL (≈ 2390 µM)
- fraction unbound [7]: 0.01
- solubility [8]: 1010 µg/mL (≈ 2790 µM)
- IC50 [16]: 5620 nM
Structure (SMILES): Nc1c(-c2ccccc2)nn(-c2nc(C(=O)O)cs2)c1-c1ccccc1
- Activity [15]: Non-toxic

- IC50 [3]: 40 nM
- CLint scaled [4]: 425 mL/min/kg
- CLint scaled [5]: 927 mL/min/kg
- IC50 [2]: 0.9 nM
- solubility [6]: 4 µg/mL (≈ 11.1 µM)
- fraction unbound [7]: 0.0032
- solubility [8]: 57 µg/mL (≈ 159 µM)
Structure (SMILES): O=C(O)c1csc(-n2nc(-c3ccccc3)c3c2-c2ccccc2C3)n1

Second part, the compound before the results:

Structure (SMILES): Cc1c(-c2ccccc2)nn(-c2nc(C(=O)O)cs2)c1-c1cccnc1
- inhibition [1]: 34%

Structure (SMILES): Cc1c(-c2ccccc2)nn(-c2nc(C(=O)O)cs2)c1-c1ccc(N)cc1
- inhibition [1]: 10%

Structure (SMILES): Cc1c(-c2ccccc2)nn(-c2nc(C(=O)O)cs2)c1-c1ccc(F)cc1
- IC50 [2]: 100 nM

Structure (SMILES): Cc1c(-c2ccccc2)nn(-c2nc(C(=O)O)cs2)c1-c1ccsc1
- IC50 [2]: 80 nM

Structure (SMILES): Cc1c(-c2ccccc2)nn(-c2cccc(C(=O)O)n2)c1-c1ccccc1
- inhibition [1]: 48%

Structure (SMILES): Cc1c(-c2ccccc2)nn(-c2ccc(C(=O)O)o2)c1-c1ccccc1
- inhibition [1]: 24%

Structure (SMILES): Cc1c(-c2ccccc2)nn(-c2nc(C(=O)O)cs2)c1-c1cnn(C)c1
- inhibition [1]: 8%

Structure (SMILES): O=C(O)c1csc(-n2nc(-c3ccccc3)c3oc4ccccc4c32)n1
- IC50 [2]: 20 nM

Structure (SMILES): Cc1c(-c2ccccc2)nn(-c2nc(C(=O)O)cs2)c1-c1cccs1
- IC50 [2]: 120 nM

Structure (SMILES): Cc1sc(-n2nc(-c3ccccc3)c(C)c2-c2ccccc2)nc1C(=O)O
- IC50 [2]: 330 nM

Structure (SMILES): Cc1c(-c2ccccc2)nn(-c2ccc(C(=O)O)s2)c1-c1ccccc1
- IC50 [2]: 1000 nM

Structure (SMILES): Cc1c(-c2ccccc2)nn(-c2cncc(C(=O)O)c2)c1-c1ccccc1
- inhibition [1]: 26%

Structure (SMILES): Cc1c(-c2ccccc2)nn(-c2nc(C(=O)O)cs2)c1-c1cncnc1
- inhibition [1]: 24%

Structure (SMILES): Cc1c(-c2ccccc2)nn(-c2nc(C(=O)O)co2)c1-c1ccccc1
- inhibition [1]: 33%
